Tested on: Rattus norvegicus
Experiment: The compound was evaluated for hypotensive activity in anaesthetized Sprague Dawley rats on intravenous administration
Assay type: functional
Conditions: not given
How it was run: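 Male Sprague Dawley rats (280–350 g), pentobarbitone 60 mg/kg ip, ventilated; carotid blood pressure recorded. 15-min iv infusion via jugular vein, one per rat, vehicle PEG 200 with 0.01 N HCl diluted 1:10 in saline. Max MBP change over ≥30 min; two or more doses in 3–4 rats; dose giving 30 mmHg fall by linear regression vs log dose.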

| Compound | ED30 [mg/kg] |
| --- | --- |
| C/N=C(\S)[C@]1(c2cccnc2)CCCCS1 | 1.5 |
| C/N=C(\S)[C@]1(c2ccc(Cl)c(Cl)c2)CCCC[S+]1[O-] (some centres not stated) | 1.28 |
| CCCC/N=C(\S)[C@]1(c2cccnc2)CCCC[S+]1[O-] (some centres not stated) | 1.5 |
| CC/N=C(\S)[C@]1(c2cccnc2)CCCC[S+]1[O-] (some centres not stated) | 0.15 |
| C/N=C(\S)[C@]1(c2cccc(C#N)c2)CCCC[S+]1[O-] (some centres not stated) | 0.63 |
| C/N=C(\S)[C@]1(c2cnc3ccccc3c2)CCCC[S+]1[O-] (some centres not stated) | 0.04 |
| CC1(C)Oc2ccc(C#N)cc2C(N2CCCC2=O)C1O (configuration not stated) [CROMAKALIM] | 0.06 |

Species: Rattus norvegicus
Experiment: In vitro inhibitory concentration producing 90% reduction in maximum contraction produced by KCl (20 mmol) in isolated aorta of rat.
Assay type: functional
Conditions: not given
How it was run: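 Isolated aortic tissue recorded isometrically via force-displacement transducers; equilibrated 90 min at 2 g resting tension, contracted with 20 mmol KCl, then cumulative concentration-response relaxation, each concentration added once the prior maximal effect developed. Glibenclamide 5 μM tested for reversal of relaxation. Drugs dissolved in DMSO. Mean EC90 ± SEM, number of experiments given.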

| IC90 [µM] | Compound |
| --- | --- |
| 0.7 | C/N=C(/S)[C@]1(c2cccnc2)CCCC[S@@+]1[O-] (stereo in doubt; 8a) [APRIKALIM] |
| 0.4 | C/N=C(/S)[C@]1(c2cccnc2)CCCC[S@@+]1[O-] (stereo in doubt; 8b) [APRIKALIM] |
| > 30 | C/N=C(/S)[C@]1(c2cccnc2)CCCC[S@@+]1[O-] (stereo in doubt; 8c) [APRIKALIM] |

Same assay, conditions: Rattus norvegicus, Aorta

| IC90 [µM] | Compound |
| --- | --- |
| 30 | C/N=C(\S)C1(c2cccnc2)CCCC1 |
| > 30 | C/N=C(/S)[C@]1(c2cccnc2)CCCCS1(=O)=O |
| > 30 | C/N=C(\S)[C@]1(c2cccnc2)CCCO1 |
| 3 | C/N=C(\S)C1(c2cccnc2)CCCCC1 |
| > 30 | C/N=C(\S)C1(c2cccnc2)SCCCS1 |
| > 30 | C/N=C(\S)[C@]1(c2cccnc2)CCCCS1 |
| > 30 | C/N=C(\S)[C@]1(c2cccnc2)CCCS1 |
| > 30 | CNC(=S)[C@]1(c2cccnc2)CCCC[S@+]1[O-] |
| > 30 | C/N=C(\S)[C@]1(c2cccnc2)OCCCS1 |
| 25 | C/N=C(\S)[C@]1(c2ccncc2)CCCC[S+]1[O-] (some centres not stated) |
| 7 | C/N=C(\S)[C@]1(c2cccc(F)c2)CCCC[S+]1[O-] (some centres not stated) |
| > 30 | COC(=O)CC/N=C(\S)[C@]1(c2cccnc2)CCCC[S+]1[O-] (some centres not stated) |
| > 30 | COC(=N)[C@]1(c2cccnc2)CCCC[S+]1[O-] (some centres not stated) |
| > 30 | CNC(=O)[C@]1(c2cccnc2)CCCC[S+]1[O-] (some centres not stated) |
| > 30 | [O-][S+]1CCCC[C@]1(CO)c1cccnc1 (some centres not stated) |
| > 30 | N#C[C@]1(c2cccnc2)CCCC[S+]1[O-] (some centres not stated) |
| 0.8 | C/N=C(\S)[C@]1(c2cccc(C(F)(F)F)c2)CCCC[S+]1[O-] (some centres not stated) |
| 0.4 | C/N=C(\S)[C@]1(c2cc(Cl)cc(Cl)c2)CCCC[S+]1[O-] (some centres not stated) |
| 0.3 | C/N=C(\S)[C@]1(c2ccc(Cl)c(Cl)c2)CCCC[S+]1[O-] (some centres not stated) |
| 29 | C/N=C(\S)[C@]1(c2nc3ccccc3s2)CCCC[S+]1[O-] (some centres not stated) |
| 9.5 | C/N=C(\S)[C@]1(c2ccccc2)CCCC[S+]1[O-] (some centres not stated) |

| IC90 [µM] | Compound |
| --- | --- |
| 8 | CCCC/N=C(\S)[C@]1(c2cccnc2)CCCC[S+]1[O-] (some centres not stated) |
| 2 | C/N=C(\S)[C@]1(c2ccc3ccccc3c2)CCCC[S+]1[O-] (some centres not stated) |
| 4 | C/N=C(\S)[C@]1(c2cnc(-c3ccccc3)s2)CCCC[S+]1[O-] (some centres not stated) |
| 2.8 | C/N=C(\S)[C@]1(c2ccc(Cl)cc2)CCCC[S+]1[O-] (some centres not stated) |
| 12 | C/N=C(\S)[C@]1(c2ccc(-c3ccccc3)cc2)CCCC[S+]1[O-] (some centres not stated) |
| 0.3 | CC/N=C(\S)[C@]1(c2cccnc2)CCCC[S+]1[O-] (some centres not stated) |
| 12 | C/N=C(\S)[C@]1(c2cccc(C(N)=O)c2)CCCC[S+]1[O-] (some centres not stated) |
| > 30 | C/N=C(\SC)[C@]1(c2cccnc2)CCCC[S+]1[O-] (some centres not stated) |
| 7 | C/N=C(\S)[C@]1(c2ccns2)CCCC[S+]1[O-] (some centres not stated) |
| > 30 | O=C(O)CC/N=C(\S)[C@]1(c2cccnc2)CCCC[S+]1[O-] (some centres not stated) |
| 0.3 | C/N=C(\S)[C@]1(c2ccc(Cl)nc2)CCCC[S+]1[O-] (some centres not stated) |
| > 30 | C/N=C(\S)[C@]1(c2ccccn2)CCCC[S+]1[O-] (some centres not stated) |
| > 30 | N/N=C(\S)[C@]1(c2cccnc2)CCCC[S+]1[O-] (some centres not stated) |
| > 30 | [O-][S+]1CCCC[C@]1(CS)c1cccnc1 (some centres not stated) |
| 0.6 | CCC/N=C(\S)[C@]1(c2cccnc2)CCCC[S+]1[O-] (some centres not stated) |
| 10 | CC(C)/N=C(\S)[C@]1(c2cccnc2)CCCC[S+]1[O-] (some centres not stated) |
| > 30 | C/N=C(\S)[C@]1(c2cccc(C(=O)O)c2)CCCC[S+]1[O-] (some centres not stated) |
| > 30 | [O-][S+]1CCCC[C@]1(/C(S)=N/c1ccccc1)c1cccnc1 (some centres not stated) |
| 1.6 | C/N=C(\S)[C@]1(c2cccc(C#N)c2)CCCC[S+]1[O-] (some centres not stated) |
| 0.06 | C/N=C(\S)[C@]1(c2cnc3ccccc3c2)CCCC[S+]1[O-] (some centres not stated) |
| 0.2 | CC1(C)Oc2ccc(C#N)cc2C(N2CCCC2=O)C1O (configuration not stated) [CROMAKALIM] |
